In ChEMBL document CHEMBL3044653, “Synthesis and herbicidal activity of 2-(substituted phenoxyacetoxy)alkyl-5,5-dimethyl-1,3,2-dioxaphosphinan-2-one” (J Agric Food Chem, 2012):

Tests used:
Brassica napus = assay: Toxicity in Brassica napus (oilseed rape) assessed as inhibition at 150 g/hectare; format: functional
Summary of the method: (§1)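 For crop selectivity, conventional crop varieties were planted in 12 cm diameter plots and given a postemergence treatment at 150 g ai/ha. Injury was scored as percent inhibition, with 0–10% classed as safe to the crop.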

Brassica juncea [1] = assay: Post-emergence herbicidal activity against Brassica juncea assessed as inhibition at 150 g/hectare treated at two-leaf stage by green house assay; format: functional
Summary of the method: (§2)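 Greenhouse postemergence spray of diluted formulation solutions onto broadleaf weeds at the two-leaf stage. Primary screen at 150 g ai/ha, with selected compounds retested at 75 and 37.5 g ai/ha. Abutilon was tested at 150 g ai/ha only. Read-out is percent herbicidal damage relative to an untreated control.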

Eclipta prostrata [2] = assay: Post-emergence herbicidal activity against Eclipta prostrata assessed as inhibition at 150 g/hectare treated at two-leaf stage by green house assay; format: functional; summary of the method: as §2
Echinochloa crus-galli [3] = assay: Post-emergence herbicidal activity against Echinochloa crus-galli (barnyard grass) assessed as inhibition at 150 g/hectare treated at one-leaf stage by green house assay; format: functional
Summary of the method: (§3)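 Monocot weeds were sprayed postemergence in the greenhouse at the one-leaf stage with diluted formulation solutions. Primary dose was 150 g ai/ha, with follow-up doses of 75 and 37.5 g ai/ha for selected compounds. Activity is scored as percent herbicidal damage compared with an untreated control.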

Chenopodium album [4] = assay: Post-emergence herbicidal activity against Chenopodium album assessed as inhibition at 75 g/hectare by green house assay; format: functional
Ipomoea nil [5] = assay: Post-emergence herbicidal activity against Ipomoea nil (Japanese morning glory) assessed as inhibition at 150 g/hectare by green house assay; format: functional
Setaria viridis [6] = assay: Post-emergence herbicidal activity against Setaria viridis (green foxtail) assessed as inhibition at 150 g/hectare treated at one-leaf stage by green house assay; format: functional; summary of the method: as §3
Amaranthus retroflexus [7] = assay: Post-emergence herbicidal activity against Amaranthus retroflexus assessed as inhibition at 75 g/hectare by green house assay; format: functional
Glycine max = assay: Toxicity in Glycine max (soybean) plant assessed as inhibition at 150 g/hectare; format: organism-based; conditions: in vivo; summary of the method: as §1
Radish [8] = assay: Post-emergence herbicidal activity against Raphanus sativus (radish) assessed as inhibition at 75 g/hectare by green house assay; format: functional
Brassica juncea [9] = assay: Post-emergence herbicidal activity against Brassica juncea assessed as inhibition at 37.5 g/hectare treated at two-leaf stage by green house assay; format: functional; summary of the method: as §2
Amaranthus retroflexus [10] = assay: Post-emergence herbicidal activity against Amaranthus retroflexus assessed as inhibition at 37.5 g/hectare treated at two-leaf stage by green house assay; format: functional; summary of the method: as §2
Amaranthus retroflexus [11] = assay: Post-emergence herbicidal activity against Amaranthus retroflexus assessed as inhibition at 75 g/hectare treated at two-leaf stage by green house assay; format: functional; summary of the method: as §2
Brassica juncea [12] = assay: Post-emergence herbicidal activity against Brassica juncea assessed as inhibition at 75 g/hectare by green house assay; format: functional
[13] = test system: Brassica rapa subsp. chinensis; assay: Post-emergence herbicidal activity against Brassica rapa subsp. chinensis assessed as inhibition at 75 g/hectare by green house assay; format: functional
Brassica juncea [14] = assay: Post-emergence herbicidal activity against Brassica juncea assessed as inhibition at 75 g/hectare treated at two-leaf stage by green house assay; format: functional; summary of the method: as §2
Pontederia vaginalis [15] = assay: Post-emergence herbicidal activity against Monochoria vaginalis assessed as inhibition at 75 g/hectare by green house assay; format: functional
Eclipta prostrata [16] = assay: Post-emergence herbicidal activity against Eclipta prostrata assessed as inhibition at 75 g/hectare treated at two-leaf stage by green house assay; format: functional; summary of the method: as §2
Setaria viridis [17] = assay: Post-emergence herbicidal activity against Setaria viridis (green foxtail) assessed as inhibition at 37.5 g/hectare treated at one-leaf stage by green house assay; format: functional; summary of the method: as §3
Oryza sativa = assay: Toxicity in Oryza sativa (rice) plant assessed as inhibition at 150 g/hectare; format: organism-based; conditions: in vivo; summary of the method: as §1
Amaranthus retroflexus [18] = assay: Post-emergence herbicidal activity against Amaranthus retroflexus assessed as inhibition at 150 g/hectare by green house assay; format: functional
Digitaria sanguinalis [19] = assay: Post-emergence herbicidal activity against Digitaria sanguinalis (hairy crabgrass) assessed as inhibition at 150 g/hectare treated at one-leaf stage by green house assay; format: functional; summary of the method: as §3
Abutilon theophrasti = assay: Post-emergence herbicidal activity against Abutilon theophrasti (velvetleaf) assessed as inhibition at 150 g/hectare treated at two-leaf stage by green house assay; format: functional; summary of the method: as §2
Pontederia vaginalis [20] = assay: Post-emergence herbicidal activity against Monochoria vaginalis assessed as inhibition at 150 g/hectare by green house assay; format: functional
Digitaria sanguinalis [21] = assay: Post-emergence herbicidal activity against Digitaria sanguinalis (hairy crabgrass) assessed as inhibition at 75 g/hectare treated at one-leaf stage by green house assay; format: functional; summary of the method: as §3
Echinochloa crus-galli [22] = assay: Post-emergence herbicidal activity against Echinochloa crus-galli (barnyard grass) assessed as inhibition at 37.5 g/hectare treated at one-leaf stage by green house assay; format: functional; summary of the method: as §3
Eclipta prostrata [23] = assay: Post-emergence herbicidal activity against Eclipta prostrata assessed as inhibition at 37.5 g/hectare treated at two-leaf stage by green house assay; format: functional; summary of the method: as §2
Triticum aestivum = assay: Toxicity in Triticum aestivum (wheat) plant assessed as inhibition at 150 g/hectare; format: organism-based; conditions: in vivo; summary of the method: as §1
Echinochloa crus-galli [24] = assay: Post-emergence herbicidal activity against Echinochloa crus-galli (barnyard grass) assessed as inhibition at 75 g/hectare treated at one-leaf stage by green house assay; format: functional; summary of the method: as §3
[25] = test system: Brassica rapa subsp. chinensis; assay: Post-emergence herbicidal activity against Brassica rapa subsp. chinensis assessed as inhibition at 150 g/hectare by green house assay; format: functional
Brassica juncea [26] = assay: Post-emergence herbicidal activity against Brassica juncea assessed as inhibition at 150 g/hectare by green house assay; format: functional
Radish [27] = assay: Post-emergence herbicidal activity against Raphanus sativus (radish) assessed as inhibition at 150 g/hectare by green house assay; format: functional
Ipomoea nil [28] = assay: Post-emergence herbicidal activity against Ipomoea nil (Japanese morning glory) assessed as inhibition at 75 g/hectare by green house assay; format: functional
Zea mays = assay: Toxicity in Zea mays (maize) plant assessed as inhibition at 150 g/hectare; format: organism-based; conditions: in vivo; summary of the method: as §1
Chenopodium album [29] = assay: Post-emergence herbicidal activity against Chenopodium album assessed as inhibition at 150 g/hectare by green house assay; format: functional
Amaranthus retroflexus [30] = assay: Post-emergence herbicidal activity against Amaranthus retroflexus assessed as inhibition at 150 g/hectare treated at two-leaf stage by green house assay; format: functional; summary of the method: as §2
Setaria viridis [31] = assay: Post-emergence herbicidal activity against Setaria viridis (green foxtail) assessed as inhibition at 75 g/hectare treated at one-leaf stage by green house assay; format: functional; summary of the method: as §3
Ammannia baccifera [32] = assay: Post-emergence herbicidal activity against Ammannia baccifera assessed as inhibition at 75 g/hectare by green house assay; format: functional
Ammannia baccifera [33] = assay: Post-emergence herbicidal activity against Ammannia baccifera assessed as inhibition at 150 g/hectare by green house assay; format: functional
Digitaria sanguinalis [34] = assay: Post-emergence herbicidal activity against Digitaria sanguinalis (hairy crabgrass) assessed as inhibition at 37.5 g/hectare treated at one-leaf stage by green house assay; format: functional; summary of the method: as §3
Gossypium hirsutum = assay: Toxicity in Gossypium hirsutum (cotton) plant assessed as inhibition at 150 g/hectare; format: organism-based; conditions: in vivo; summary of the method: as §1

Cc1cc(Cl)ccc1OCC(=O)OC(C)P1(=O)OCC(C)(C)CO1 (stereo unspecified)
inhibition at 150 g/ha (Brassica napus): 40%
inhibition at 150 g/ha (Brassica juncea [1]): 100%
inhibition at 150 g/ha (Eclipta prostrata [2]): 90%
inhibition at 150 g/ha (Echinochloa crus-galli [3]): 30%
inhibition at 75 g/ha (Chenopodium album [4]): 70%
inhibition at 150 g/ha (Ipomoea nil [5]): 100%
inhibition at 150 g/ha (Setaria viridis [6]): 0%
inhibition at 75 g/ha (Amaranthus retroflexus [7]): 100%
inhibition (INH) (Glycine max): 20%
inhibition at 75 g/ha (Radish [8]): 80%
inhibition at 37.5 g/ha (Brassica juncea [9]): 80%
inhibition at 37.5 g/ha (Amaranthus retroflexus [10]): 80%
inhibition at 75 g/ha (Amaranthus retroflexus [11]): 100%
inhibition at 75 g/ha (Brassica juncea [12]): 100%
inhibition at 75 g/ha [13]: 70%
inhibition at 75 g/ha (Brassica juncea [14]): 100%
inhibition at 75 g/ha (Pontederia vaginalis [15]): 100%
inhibition at 75 g/ha (Eclipta prostrata [16]): 85%
inhibition at 37.5 g/ha (Setaria viridis [17]): 0%
inhibition (INH) (Oryza sativa): 10%
inhibition at 150 g/ha (Amaranthus retroflexus [18]): 100%
inhibition at 150 g/ha (Digitaria sanguinalis [19]): 0%
inhibition at 150 g/ha (Abutilon theophrasti): 100%
inhibition at 150 g/ha (Pontederia vaginalis [20]): 100%
inhibition at 75 g/ha (Digitaria sanguinalis [21]): 0%
inhibition at 37.5 g/ha (Echinochloa crus-galli [22]): 0%
inhibition at 37.5 g/ha (Eclipta prostrata [23]): 80%
inhibition (INH) (Triticum aestivum): 0%
inhibition at 75 g/ha (Echinochloa crus-galli [24]): 0%
inhibition at 150 g/ha [25]: 80%
inhibition at 150 g/ha (Brassica juncea [26]): 100%
inhibition at 150 g/ha (Radish [27]): 80%
inhibition at 75 g/ha (Ipomoea nil [28]): 100%
inhibition (INH) (Zea mays): 0%
inhibition at 150 g/ha (Chenopodium album [29]): 75%
inhibition at 150 g/ha (Amaranthus retroflexus [30]): 100%
inhibition at 75 g/ha (Setaria viridis [31]): 0%
inhibition at 75 g/ha (Ammannia baccifera [32]): 100%
inhibition at 150 g/ha (Ammannia baccifera [33]): 100%
inhibition at 37.5 g/ha (Digitaria sanguinalis [34]): 0%
inhibition (INH) (Gossypium hirsutum): 20%

CC1(C)COP(=O)(C(OC(=O)COc2ccc(Cl)cc2Cl)c2ccc(Cl)cc2Cl)OC1 (stereo unspecified)
inhibition at 150 g/ha (Brassica napus): 40%
inhibition at 150 g/ha (Brassica juncea [1]): 100%
inhibition at 150 g/ha (Eclipta prostrata [2]): 70%
inhibition at 150 g/ha (Echinochloa crus-galli [3]): 0%
inhibition at 150 g/ha (Setaria viridis [6]): 0%
inhibition (INH) (Glycine max): 30%
inhibition at 37.5 g/ha (Brassica juncea [9]): 50%
inhibition at 37.5 g/ha (Amaranthus retroflexus [10]): 20%
inhibition at 75 g/ha (Amaranthus retroflexus [11]): 20%
inhibition at 75 g/ha (Brassica juncea [14]): 55%
inhibition at 75 g/ha (Eclipta prostrata [16]): 34%
inhibition at 37.5 g/ha (Setaria viridis [17]): 0%
inhibition (INH) (Oryza sativa): 10%
inhibition at 150 g/ha (Digitaria sanguinalis [19]): 0%
inhibition at 150 g/ha (Abutilon theophrasti): 95%
inhibition at 75 g/ha (Digitaria sanguinalis [21]): 0%
inhibition at 37.5 g/ha (Echinochloa crus-galli [22]): 0%
inhibition at 37.5 g/ha (Eclipta prostrata [23]): 30%
inhibition (INH) (Triticum aestivum): 0%
inhibition at 75 g/ha (Echinochloa crus-galli [24]): 0%
inhibition (INH) (Zea mays): 10%
inhibition at 150 g/ha (Amaranthus retroflexus [30]): 80%
inhibition at 75 g/ha (Setaria viridis [31]): 0%
inhibition at 37.5 g/ha (Digitaria sanguinalis [34]): 0%
inhibition (INH) (Gossypium hirsutum): 20%

CC(C)C(OC(=O)COc1ccc(Cl)cc1Cl)P1(=O)OCC(C)(C)CO1 (stereo unspecified)
inhibition at 150 g/ha (Brassica napus): 50%
inhibition at 150 g/ha (Brassica juncea [1]): 100%
inhibition at 150 g/ha (Eclipta prostrata [2]): 75%
inhibition at 150 g/ha (Echinochloa crus-galli [3]): 0%
inhibition at 150 g/ha (Setaria viridis [6]): 0%
inhibition (INH) (Glycine max): 30%
inhibition at 37.5 g/ha (Brassica juncea [9]): 90%
inhibition at 37.5 g/ha (Amaranthus retroflexus [10]): 30%
inhibition at 75 g/ha (Amaranthus retroflexus [11]): 80%
inhibition at 75 g/ha (Brassica juncea [14]): 100%
inhibition at 75 g/ha (Eclipta prostrata [16]): 35%
inhibition at 37.5 g/ha (Setaria viridis [17]): 0%
inhibition (INH) (Oryza sativa): 20%
inhibition at 150 g/ha (Digitaria sanguinalis [19]): 0%
inhibition at 150 g/ha (Abutilon theophrasti): 95%
inhibition at 75 g/ha (Digitaria sanguinalis [21]): 0%
inhibition at 37.5 g/ha (Echinochloa crus-galli [22]): 0%
inhibition at 37.5 g/ha (Eclipta prostrata [23]): 30%
inhibition (INH) (Triticum aestivum): 10%
inhibition at 75 g/ha (Echinochloa crus-galli [24]): 0%
inhibition (INH) (Zea mays): 0%
inhibition at 150 g/ha (Amaranthus retroflexus [30]): 85%
inhibition at 75 g/ha (Setaria viridis [31]): 0%
inhibition at 37.5 g/ha (Digitaria sanguinalis [34]): 0%
inhibition (INH) (Gossypium hirsutum): 20%
